In BindingDB's records for doi:10.1021/jm00151a016 (1986):
Positions of bridges follow the written chain, without caps; N, C: chain ends. Non-standard residues stand in square brackets, D forms with d. Residues, ends and D or L forms follow the SMILES beside them. NMeA = CN[C@@H](C)C(=O)O; Sar = CNCC(=O)O

Legend:
Vasopressin V2 receptor = Vasopressin V2 receptor (Bos taurus, UniProt P48044); experiment: ChEBML_214690
From the text: Binding affinity against plasma membrane from bovine kidney inner medulla using [3H]AVP as a radioligand

[1] = biological target: Vasopressin V1a/V1b receptor (Rattus norvegicus, UniProt P30560+P48974); experiment: Binding affinity against plasma membrane from rat liver using [3H]-AVP as a radioligand
Vasopressin V1a/V1b receptor, sequence (P30560 whole entry): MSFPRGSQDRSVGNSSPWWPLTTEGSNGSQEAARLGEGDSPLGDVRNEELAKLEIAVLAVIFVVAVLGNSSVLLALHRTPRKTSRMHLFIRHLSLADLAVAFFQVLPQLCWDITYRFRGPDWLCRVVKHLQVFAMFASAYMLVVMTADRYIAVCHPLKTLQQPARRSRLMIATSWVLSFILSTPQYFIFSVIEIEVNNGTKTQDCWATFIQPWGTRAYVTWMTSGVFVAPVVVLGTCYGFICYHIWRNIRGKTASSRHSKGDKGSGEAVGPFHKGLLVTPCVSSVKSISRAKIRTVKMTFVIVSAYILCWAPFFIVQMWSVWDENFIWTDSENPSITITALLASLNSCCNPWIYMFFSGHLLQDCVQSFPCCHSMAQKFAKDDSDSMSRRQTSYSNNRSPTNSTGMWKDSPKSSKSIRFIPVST
Vasopressin V1a/V1b receptor, sequence (P48974 whole entry): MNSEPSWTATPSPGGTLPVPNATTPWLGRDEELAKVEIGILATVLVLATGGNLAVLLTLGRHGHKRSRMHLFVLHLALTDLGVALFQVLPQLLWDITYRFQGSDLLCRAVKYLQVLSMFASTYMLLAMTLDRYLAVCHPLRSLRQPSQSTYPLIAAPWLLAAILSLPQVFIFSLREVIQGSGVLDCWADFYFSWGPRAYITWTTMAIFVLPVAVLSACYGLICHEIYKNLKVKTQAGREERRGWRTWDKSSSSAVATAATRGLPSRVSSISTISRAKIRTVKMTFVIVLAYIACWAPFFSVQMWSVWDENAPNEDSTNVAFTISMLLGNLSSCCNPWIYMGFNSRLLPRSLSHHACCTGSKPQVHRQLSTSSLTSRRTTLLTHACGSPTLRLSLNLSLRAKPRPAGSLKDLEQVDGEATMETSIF
Summary of the method: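 Competition binding with [3H]AVP to plasma membranes, 30 min incubation; for rat liver membranes the standard medium included bacitracin (1 mg/mL). Apparent KD and slope factor b from weighted nonlinear least-squares fit of displacement curves to logistic curves; [3H]AVP parameters from direct binding. Mean ±SE of two experiments.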

Vasopressin V2 receptor, sequence (P48044 whole entry): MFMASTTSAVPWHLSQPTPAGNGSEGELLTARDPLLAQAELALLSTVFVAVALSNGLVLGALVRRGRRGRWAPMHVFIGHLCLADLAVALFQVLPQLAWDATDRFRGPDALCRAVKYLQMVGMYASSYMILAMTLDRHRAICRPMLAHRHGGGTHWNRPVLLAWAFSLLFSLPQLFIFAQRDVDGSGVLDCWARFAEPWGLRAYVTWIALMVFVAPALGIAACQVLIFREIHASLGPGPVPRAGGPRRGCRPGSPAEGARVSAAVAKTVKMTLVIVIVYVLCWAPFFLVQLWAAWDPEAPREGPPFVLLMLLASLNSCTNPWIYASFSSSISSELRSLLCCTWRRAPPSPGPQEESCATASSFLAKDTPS

Kd (Vasopressin V2 receptor) | Kd [1] | SMILES
0.0094 µM | – | CC(C)[C@H]1NC(=O)[C@H](Cc2ccccc2)NC(=O)[C@@H](Cc2ccc(O)cc2)NC(=O)CCSSC[C@@H](C(=O)N(C)[C@@H](C)C(=O)N[C@@H](CCCN=C(N)N)C(=O)NCC(N)=O)NC(=O)[C@H](CC(N)=O)NC1=O
– | 0.11 µM | C[C@@H](C(=O)N[C@@H](CCCN=C(N)N)C(=O)NCC(N)=O)N(C)C(=O)[C@@H]1CSSC[C@H](N)C(=O)N[C@@H](Cc2ccccc2)C(=O)N[C@@H](Cc2ccccc2)C(=O)N[C@@H](CCC(N)=O)C(=O)N[C@@H](CC(N)=O)C(=O)N1 (H-CFFQNC[NMeA]RG-NH2; disulfide 1-6)
0.0094 µM | 0.11 µM | CC(C)[C@@H]1NC(=O)[C@H](Cc2ccccc2)NC(=O)[C@H](Cc2ccc(O)cc2)NC(=O)[C@@H](N)CSSC[C@@H](C(=O)N(C)CC(=O)N[C@@H](CCCNC(=N)N)C(=O)NCC(N)=O)NC(=O)[C@H](CC(N)=O)NC1=O (H-CYFVNC[Sar]RG-NH2; disulfide 1-6)
